Test results from ChEMBL document CHEMBL5724801, “EUbOPEN Chemogenomics Library - Multiplex” (2024).
Where “and” joins values, the source holds several entries; their conditions need not be identical. Equal values may be shown once.

System: Fibroblast
Assay: Multiplex assay against human fibroblast
Assay type: toxicity, cell-based
Summary of the method: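 Tubulin, mitochondrial-mass and membrane-permeability phenotypes are per cents of healthy-nucleus cells. Cells were gated by CellPathfinder machine learning into Hoechst high-intensity objects or normal cells, normal cells into healthy, pyknosed or fragmented nuclei, and pyknosed cells into mitotic or apoptotic. Before that, live cells stained at seeding with Hoechst33342, BioTracker Green Microtubule Cytoskeleton Dye, MitoTracker Red and Annexin V Alexa Fluor 680 were imaged on a CQ1 microscope at 37°C and 5% CO2 after compound addition.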

[1] = 12 h, 1 µM, compound concentration 1 uM
[2] = 12 h, 10 µM, compound concentration 10 uM
[3] = 24 h, 1 µM, compound concentration 1 uM
[4] = 24 h, 10 µM, compound concentration 10 uM
[5] = 48 h, 1 µM, compound concentration 1 uM
[6] = 48 h, 10 µM, compound concentration 10 uM

SMILES: O=C(CCCc1ccccc1)Nc1nc2ccccc2c(=O)s1
- Population Apoptotic (%) [1]: 58% and 34%
- Population Fragmented Nuclei (%) [1]: 9% and 19%
- Population Healthy Nuclei (%) [1]: 66% and 49%
- Population Hoechst High Intensity Objects (%) [1]: 2% and 3%
- Population Membrane Permeable-Phenotype (%) [1]: 0% and 9%
- Population Mitochondria Different-Phenotype (%) [1]: 4% and 7%
- Population Mitotic Cells (%) [1]: 41% and 65%
- Population Normal (%) [1]: 97% and 96%
- Population Pyknosed Nuclei (%) [1]: 23% and 31%
- Population Tubulin-Different-Phenotype (%) [1]: 34% and 35%
- Total Cell Count [1]: 127 and 135
- Population Apoptotic (%) [2]: 51% and 31%
- Population Fragmented Nuclei (%) [2]: 21% and 26%
- Population Healthy Nuclei (%) [2]: 58% and 38%
- Population Hoechst High Intensity Objects (%) [2]: 2% and 12%
- Population Mitotic Cells (%) [2]: 48% and 68%
- Population Normal (%) [2]: 97% and 87%
- Population Pyknosed Nuclei (%) [2]: 20% and 35%
- Population Tubulin-Different-Phenotype (%) [2]: 28% and 48%
- Total Cell Count [2]: 147 and 133
- Population Apoptotic (%) [3]: 50% and 42%
- Population Fragmented Nuclei (%) [3]: 13% and 21%
- Population Healthy Nuclei (%) [3]: 68% and 51%
- Population Hoechst High Intensity Objects (%) [3]: 2% and 5%
- Population Membrane Permeable-Phenotype (%) [3]: 0% and 4%
- Population Mitochondria Different-Phenotype (%) [3]: 5% and 4%
- Population Mitotic Cells (%) [3]: 50% and 57%
- Population Normal (%) [3]: 97% and 94%
- Population Pyknosed Nuclei (%) [3]: 18% and 26%
- Population Tubulin-Different-Phenotype (%) [3]: 20% and 35%
- Total Cell Count [3]: 147 and 131
- Population Apoptotic (%) [4]: 46% and 53%
- Population Fragmented Nuclei (%) [4]: 19% and 34%
- Population Healthy Nuclei (%) [4]: 60% and 39%
- Population Hoechst High Intensity Objects (%) [4]: 5%
- Population Membrane Permeable-Phenotype (%) [4]: 0% and 18%
- Population Mitotic Cells (%) [4]: 53% and 46%
- Population Normal (%) [4]: 94%
- Population Pyknosed Nuclei (%) [4]: 20% and 25%
- Total Cell Count [4]: 135 and 134
- Population Apoptotic (%) [5]: 59% and 42%
- Population Fragmented Nuclei (%) [5]: 13% and 26%
- Population Healthy Nuclei (%) [5]: 66% and 58%
- Population Hoechst High Intensity Objects (%) [5]: 5% and 2%
- Population Membrane Permeable-Phenotype (%) [5]: 1% and 4%
- Population Mitochondria Different-Phenotype (%) [5]: 1% and 6%
- Population Mitotic Cells (%) [5]: 40% and 57%
- Population Normal (%) [5]: 94% and 97%
- Population Pyknosed Nuclei (%) [5]: 19% and 15%
- Population Tubulin-Different-Phenotype (%) [5]: 32% and 50%
- Total Cell Count [5]: 146 and 127
- Population Apoptotic (%) [6]: 58% and 77%
- Population Fragmented Nuclei (%) [6]: 19% and 40%
- Population Healthy Nuclei (%) [6]: 58% and 43%
- Population Hoechst High Intensity Objects (%) [6]: 2% and 5%
- Population Membrane Permeable-Phenotype (%) [6]: 1% and 10%
- Population Mitotic Cells (%) [6]: 41% and 22%
- Population Normal (%) [6]: 97% and 94%
- Population Pyknosed Nuclei (%) [6]: 22% and 16%
- Population Tubulin-Different-Phenotype (%) [6]: 26% and 73%
- Total Cell Count [6]: 143 and 119

SMILES: COc1cc(C(=O)N2CC[C@@H](O)[C@@H](N)C2)cc2nc(-c3cc4ccccc4n3CC3CC3)n(C)c12.Cl
- Population Apoptotic (%) [1]: 21% and 48%
- Population Fragmented Nuclei (%) [1]: 25% and 24%
- Population Healthy Nuclei (%) [1]: 62% and 44%
- Population Hoechst High Intensity Objects (%) [1]: 2% and 3%
- Population Membrane Permeable-Phenotype (%) [1]: 0% and 10%
- Population Mitochondria Different-Phenotype (%) [1]: 4% and 14%
- Population Mitotic Cells (%) [1]: 78% and 51%
- Population Normal (%) [1]: 97% and 96%
- Population Pyknosed Nuclei (%) [1]: 12% and 31%
- Population Tubulin-Different-Phenotype (%) [1]: 55% and 69%
- Total Cell Count [1]: 160 and 130
- Population Apoptotic (%) [2]: 60% and 48%
- Population Fragmented Nuclei (%) [2]: 22% and 30%
- Population Healthy Nuclei (%) [2]: 57% and 44%
- Population Hoechst High Intensity Objects (%) [2]: 6% and 10%
- Population Membrane Permeable-Phenotype (%) [2]: 0% and 2%
- Population Mitochondria Different-Phenotype (%) [2]: 34% and 25%
- Population Mitotic Cells (%) [2]: 40% and 51%
- Population Normal (%) [2]: 93% and 89%
- Population Pyknosed Nuclei (%) [2]: 19% and 25%
- Population Tubulin-Different-Phenotype (%) [2]: 97% and 92%
- Total Cell Count [2]: 271 and 179
- Population Apoptotic (%) [3]: 55% and 60%
- Population Fragmented Nuclei (%) [3]: 24% and 31%
- Population Healthy Nuclei (%) [3]: 62% and 36%
- Population Hoechst High Intensity Objects (%) [3]: 3% and 4%
- Population Membrane Permeable-Phenotype (%) [3]: 0% and 4%
- Population Mitotic Cells (%) [3]: 45% and 39%
- Population Normal (%) [3]: 96% and 95%
- Population Pyknosed Nuclei (%) [3]: 13% and 31%
- Population Tubulin-Different-Phenotype (%) [3]: 51% and 79%
- Total Cell Count [3]: 158 and 125
- Population Apoptotic (%) [4]: 73% and 62%
- Population Fragmented Nuclei (%) [4]: 15% and 27%
- Population Healthy Nuclei (%) [4]: 68% and 54%
- Population Hoechst High Intensity Objects (%) [4]: 7% and 5%
- Population Membrane Permeable-Phenotype (%) [4]: 0% and 3%
- Population Mitochondria Different-Phenotype (%) [4]: 55% and 41%
- Population Mitotic Cells (%) [4]: 26% and 37%
- Population Normal (%) [4]: 92% and 94%
- Population Pyknosed Nuclei (%) [4]: 16% and 17%
- Population Tubulin-Different-Phenotype (%) [4]: 94% and 92%
- Total Cell Count [4]: 274 and 174
- Population Apoptotic (%) [5]: 80% and 64%
- Population Fragmented Nuclei (%) [5]: 22% and 38%
- Population Healthy Nuclei (%) [5]: 67% and 41%
- Population Hoechst High Intensity Objects (%) [5]: 6% and 1%
- Population Membrane Permeable-Phenotype (%) [5]: 0% and 3%
- Population Mitochondria Different-Phenotype (%) [5]: 8% and 16%
- Population Mitotic Cells (%) [5]: 20% and 35%
- Population Normal (%) [5]: 93% and 98%
- Population Pyknosed Nuclei (%) [5]: 10% and 20%
- Population Tubulin-Different-Phenotype (%) [5]: 44% and 80%
- Total Cell Count [5]: 161 and 153
- Population Apoptotic (%) [6]: 86%
- Population Fragmented Nuclei (%) [6]: 20% and 32%
- Population Healthy Nuclei (%) [6]: 64% and 55%
- Population Hoechst High Intensity Objects (%) [6]: 8% and 4%
- Population Membrane Permeable-Phenotype (%) [6]: 0%
- Population Mitochondria Different-Phenotype (%) [6]: 62% and 36%
- Population Mitotic Cells (%) [6]: 13%
- Population Normal (%) [6]: 91% and 95%
- Population Pyknosed Nuclei (%) [6]: 15% and 11%
- Population Tubulin-Different-Phenotype (%) [6]: 94%
- Total Cell Count [6]: 256 and 193

SMILES: CN(C)CCCc1cc(C(=O)Nc2ccc(-c3ccncc3)cc2)ccc1O.Cl.Cl
- Population Apoptotic (%) [1]: 31% and 44%
- Population Fragmented Nuclei (%) [1]: 15% and 22%
- Population Healthy Nuclei (%) [1]: 65% and 52%
- Population Hoechst High Intensity Objects (%) [1]: 4% and 2%
- Population Membrane Permeable-Phenotype (%) [1]: 0% and 4%
- Population Mitochondria Different-Phenotype (%) [1]: 7% and 4%
- Population Mitotic Cells (%) [1]: 68% and 55%
- Population Normal (%) [1]: 95% and 97%
- Population Pyknosed Nuclei (%) [1]: 18% and 24%
- Population Tubulin-Different-Phenotype (%) [1]: 22% and 40%
- Total Cell Count [1]: 122 and 120
- Population Apoptotic (%) [2]: 68% and 48%
- Population Fragmented Nuclei (%) [2]: 33% and 31%
- Population Healthy Nuclei (%) [2]: 58% and 51%
- Population Hoechst High Intensity Objects (%) [2]: 7% and 4%
- Population Membrane Permeable-Phenotype (%) [2]: 0% and 4%
- Population Mitochondria Different-Phenotype (%) [2]: 15% and 6%
- Population Mitotic Cells (%) [2]: 31% and 51%
- Population Normal (%) [2]: 92% and 95%
- Population Pyknosed Nuclei (%) [2]: 7% and 17%
- Population Tubulin-Different-Phenotype (%) [2]: 43% and 45%
- Total Cell Count [2]: 305 and 236
- Population Apoptotic (%) [3]: 30% and 37%
- Population Fragmented Nuclei (%) [3]: 16% and 22%
- Population Healthy Nuclei (%) [3]: 66% and 50%
- Population Hoechst High Intensity Objects (%) [3]: 1% and 4%
- Population Membrane Permeable-Phenotype (%) [3]: 2% and 1%
- Population Mitochondria Different-Phenotype (%) [3]: 3% and 7%
- Population Mitotic Cells (%) [3]: 70% and 62%
- Population Normal (%) [3]: 98% and 95%
- Population Pyknosed Nuclei (%) [3]: 17% and 27%
- Population Tubulin-Different-Phenotype (%) [3]: 25% and 45%
- Total Cell Count [3]: 119 and 111
- Population Apoptotic (%) [4]: 47% and 42%
- Population Fragmented Nuclei (%) [4]: 30% and 31%
- Population Healthy Nuclei (%) [4]: 63% and 53%
- Population Hoechst High Intensity Objects (%) [4]: 6% and 4%
- Population Membrane Permeable-Phenotype (%) [4]: 0% and 5%
- Population Mitochondria Different-Phenotype (%) [4]: 11% and 5%
- Population Mitotic Cells (%) [4]: 52% and 57%
- Population Normal (%) [4]: 93% and 95%
- Population Pyknosed Nuclei (%) [4]: 5% and 14%
- Population Tubulin-Different-Phenotype (%) [4]: 40% and 42%
- Total Cell Count [4]: 339 and 242
- Population Apoptotic (%) [5]: 62% and 50%
- Population Fragmented Nuclei (%) [5]: 28% and 23%
- Population Healthy Nuclei (%) [5]: 59% and 54%
- Population Hoechst High Intensity Objects (%) [5]: 0% and 8%
- Population Membrane Permeable-Phenotype (%) [5]: 0% and 1%
- Population Mitochondria Different-Phenotype (%) [5]: 1% and 5%
- Population Mitotic Cells (%) [5]: 37% and 50%
- Population Normal (%) [5]: 99% and 91%
- Population Pyknosed Nuclei (%) [5]: 12% and 21%
- Population Tubulin-Different-Phenotype (%) [5]: 29% and 46%
- Total Cell Count [5]: 126 and 111
- Population Apoptotic (%) [6]: 56% and 51%
- Population Fragmented Nuclei (%) [6]: 28% and 35%
- Population Healthy Nuclei (%) [6]: 60% and 53%
- Population Hoechst High Intensity Objects (%) [6]: 11% and 2%
- Population Membrane Permeable-Phenotype (%) [6]: 0% and 3%
- Population Mitochondria Different-Phenotype (%) [6]: 8% and 2%
- Population Mitotic Cells (%) [6]: 43% and 48%
- Population Normal (%) [6]: 88% and 97%
- Population Pyknosed Nuclei (%) [6]: 11% and 10%
- Population Tubulin-Different-Phenotype (%) [6]: 48% and 39%
- Total Cell Count [6]: 321 and 261
